Active and inactive are the calls of the source. No cut-off for these calls is given here.
Columns and labels:
MeWo [1] = experiment: Cytotoxicity against human MeWo cells assessed as cell viability at 10 uM after 48 hrs by MTT assay relative to vehicle-treated control; type: functional; conditions: read-out: Activity
How it was run: (§1)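 MeWo melanoma cells (DMEM, 10% FBS, 2 mM L-glutamine, penicillin/streptomycin 100 µg/mL) grown 48 h with or without compound. Washed twice in Locke's solution (HEPES pH 7.6), then MTT 250 µg/mL for 90 min. Screening at 10 µM fixed concentration against untreated control. Concentration–response: mean + S.D. of 8–16 replicates from 4 separate experiments.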

Tubulin (Homo sapiens) [2] = molecular target: T1, Tubulin (Homo sapiens) (UniProt P68371+Q9H4B7+P0DPH7+P68366+Q13509+Q71U36+P04350+Q3ZCM7+P07437+P68363+Q9BQE3+Q6PEY2+Q13885+Q9BVA1+Q9BUF5); experiment: Inhibition of alpha-tubulin polymerization in human MeWo cells at 3 X IC50 after 16 hrs by immunofluorescence microscopic analysis; type: cell-based
How it was run: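 MeWo cells on glass coverslips, drug-treated at 3× IC50, 16 h per the legend (24 h in methods). Stained with anti-tubulin (1:1000, 20 min RT), Alexa 488 secondary and nuclear dye, imaged at 63× oil. Representative of three experiments.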

MeWo [3] = experiment: Antitubulinic activity in human MeWo cells assessed as blockade in G2/M phase at 3 X IC50 after 16 hrs by propidium iodide staining-based FACS analysis; type: functional, cell-based
How it was run: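 MeWo cells (DMEM, 10% FBS, 2 mM L-glutamine, pen/strep) exposed 16 h to vehicle or compound. Washed once in PBS, then fixed in ice-cold 30:70 PBS/EtOH and held at −20 °C before DNA-content flow cytometry. Histograms shown are representative of three separate experiments.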

[4] = Cytotoxicity against human SH-SY5Y cells assessed as cell viability after 48 hrs by MTT assay; type: functional, cell-based
How it was run: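 SH-SY5Y neuroblastoma cells in 50% DMEM/50% F-12 with 10% FBS, treated 48 h across a concentration range. Viability by MTT: cells washed twice in Locke's solution (pH 7.6), then 90 min with MTT 250 µg/mL. Mean + S.D. of 8–16 replicates from 4 separate experiments.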

Tubulin (Homo sapiens) [5] = molecular target: T1, Tubulin (Homo sapiens); experiment: Inhibition of alpha-tubulin polymerization in human MeWo cells at 3 X IC50 after 16 hrs by Western blot analysis in presence of paclitaxel; type: cell-based
How it was run: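 MeWo cells in flasks, treated 16 h at 3× IC50 or left untreated. Trypsinised and lysed 10 min at RT in hypotonic buffer (20 mM Tris-HCl pH 6.8, 1 mM MgCl2, 2 mM EGTA, 0.5% NP-40, protease inhibitors) containing paclitaxel. Equal protein centrifuged 13000 rpm, 15 min. Pellet (polymerized) and supernatant (free) α-tubulin compared by SDS-PAGE/western blot, chemiluminescence. Three experiments; CA-4 positive control.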

MeWo [6] = experiment: Cytotoxicity against human MeWo cells assessed as cell viability after 48 hrs by MTT assay; type: functional, cell-based; how it was run: as §1

## COc1ccc(/C=C/C(O)=C/C(=O)c2ccc(O)c(OC)c2)cc1
MeWo [1]
  viability at 10 µM: 84%

## COc1cc(C(=O)/C=C(O)/C=C/c2ccc(O)cc2)ccc1O
MeWo [1]
  viability at 10 µM: 98%

## COc1ccc(/C=C/C(O)=C/C(=O)c2ccccc2)cc1
MeWo [1]
  viability at 10 µM: 90%

## COc1cc(-c2cc(/C=C/c3cc(OC)c(OC)c(OC)c3)n[nH]2)ccc1O
MeWo [1]
  viability at 10 µM: 75%

## COc1ccc(/C=C/c2cc(-c3ccc(O)cc3)[nH]n2)cc1
MeWo [1]
  viability at 10 µM: 81%

## COc1cc(/C=C/c2cc(-c3ccccc3)[nH]n2)ccc1O
MeWo [1]
  viability at 10 µM: 51%

## COc1cc(/C=C/C(O)=C/C(=O)c2ccc(O)c(OC)c2)ccc1O
MeWo [1]
  viability at 10 µM: 97%

## Oc1ccc(/C=C/c2cc(-c3ccccc3)[nH]n2)cc1
MeWo [1]
  viability at 10 µM: 98%

## COc1cc(/C=C/C(O)=C/C(=O)c2ccc(O)cc2)cc(OC)c1
MeWo [1]
  viability at 10 µM: 90%

## O=C(/C=C(O)/C=C/c1ccc(O)cc1)c1ccc(O)cc1
MeWo [1]
  viability at 10 µM: 77%

## COc1cc(/C=C/C(O)=C/C(=O)c2ccccc2)cc(OC)c1OC
MeWo [1]
  viability at 10 µM: 93%

## COc1ccc(/C=C/c2cc(-c3ccc(O)c(OC)c3)[nH]n2)cc1
MeWo [1]
  viability at 10 µM: 92%

## COc1cccc(/C=C/c2cc(-c3ccc(O)c(OC)c3)[nH]n2)c1
Tubulin (Homo sapiens) [2]
  inhibition: Active
MeWo [3]
  Activity: Active
[4]
  IC50: 10.6 µM
Tubulin (Homo sapiens) [5]
  inhibition: Active
MeWo [1]
  viability at 10 µM: 27%
MeWo [6]
  IC50: 3.6 µM

## COc1cc(/C=C/c2cc(-c3ccc(O)c(OC)c3)[nH]n2)ccc1O
Tubulin (Homo sapiens) [2]
  inhibition: Active
MeWo [3]
  Activity: Active
[4]
  IC50: 4 µM
Tubulin (Homo sapiens) [5]
  inhibition: Active
MeWo [1]
  viability at 10 µM: 36%
MeWo [6]
  IC50: 3.7 µM

## COc1cc(/C=C/C(=O)CC(=O)/C=C/c2ccc(O)c(OC)c2)ccc1O [CURCUMIN]
Tubulin (Homo sapiens) [2]
  inhibition: Active
MeWo [3]
  Activity: Active
[4]
  IC50: 11.4 µM
Tubulin (Homo sapiens) [5]
  inhibition: Active
MeWo [1]
  viability at 10 µM: 90%
MeWo [6]
  IC50: 35.5 µM

## COc1cc(/C=C/C(O)=C/C(=O)c2ccccc2)ccc1O
MeWo [1]
  viability at 10 µM: 90%

## O=C(/C=C(O)/C=C/c1ccc(O)cc1)c1ccccc1
MeWo [1]
  viability at 10 µM: 90%

## COc1cc(/C=C/C(O)=C/C(=O)c2ccc(O)cc2)cc(OC)c1OC
MeWo [1]
  viability at 10 µM: 85%

## COc1ccc(/C=C/C(O)=C/C(=O)c2ccc(O)cc2)cc1
MeWo [1]
  viability at 10 µM: 93%

## COc1cc(/C=C/C(O)=C/C(=O)c2ccc(O)cc2)ccc1O
MeWo [1]
  viability at 10 µM: 89%

## COc1cc(/C=C/c2cc(-c3ccc(O)cc3)[nH]n2)cc(OC)c1
Tubulin (Homo sapiens) [2]
  inhibition: Active
MeWo [3]
  Activity: Active
[4]
  IC50: 10.6 µM
Tubulin (Homo sapiens) [5]
  inhibition: Active
MeWo [1]
  viability at 10 µM: 38%
MeWo [6]
  IC50: 5.7 µM

## COc1cc(/C=C/c2cc(-c3ccccc3)[nH]n2)cc(OC)c1OC
MeWo [1]
  viability at 10 µM: 89%

## COc1cc(/C=C/C(O)=C/C(=O)c2ccccc2)cc(OC)c1
MeWo [1]
  viability at 10 µM: 92%

## COc1cc(/C=C/c2cc(-c3ccc(O)cc3)[nH]n2)cc(OC)c1OC
MeWo [1]
  viability at 10 µM: 85%

## COc1cc(-c2cc(/C=C/c3ccc(O)cc3)n[nH]2)ccc1O
MeWo [1]
  viability at 10 µM: 95%

## Oc1ccc(/C=C/c2cc(-c3ccc(O)cc3)[nH]n2)cc1
MeWo [1]
  viability at 10 µM: 87%

## COc1cc(/C=C/c2cc(-c3ccc(O)cc3)[nH]n2)ccc1O
MeWo [1]
  viability at 10 µM: 69%

## COc1cc(/C=C/C(O)=C/C(=O)c2ccc(O)c(OC)c2)cc(OC)c1
MeWo [1]
  viability at 10 µM: 88%

## COc1ccc(/C=C/c2cc(-c3ccccc3)[nH]n2)cc1
MeWo [1]
  viability at 10 µM: 92%

## COc1cc(/C=C/c2cc(-c3ccc(O)c(OC)c3)[nH]n2)cc(OC)c1
Tubulin (Homo sapiens) [2]
  inhibition: Active
MeWo [3]
  Activity: Active
[4]
  IC50: 11.8 µM
Tubulin (Homo sapiens) [5]
  inhibition: Active
MeWo [1]
  viability at 10 µM: 43%
MeWo [6]
  IC50: 4.8 µM

## COc1cc(C(=O)/C=C(O)/C=C/c2cc(OC)c(OC)c(OC)c2)ccc1O
MeWo [1]
  viability at 10 µM: 89%

## COc1cc(/C=C/c2cc(-c3ccccc3)[nH]n2)cc(OC)c1
MeWo [1]
  viability at 10 µM: 90%

Source: ChEMBL document CHEMBL2413031, “Synthesis and tubulin-binding properties of non-symmetrical click C5-curcuminoids” (Bioorg Med Chem, 2013)
